In PubChem BioAssay AID822 (SRMLSC, 2007):
Activity calls are given as the source filed them.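 The calls were made as follows: active = half-maximal effective dose for blocking growth of human endothelial cells at most 100 µM; inactive = the rest.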

system: HUVEC proliferation, viability ATP luminescence; assay: HUVEC proliferation inhibition, dose response, cell-based, ATP luminescence (AID 822);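 also: cells exposed to compound for 72 h before the ATP read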
How it was run: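 Material – HUVEC · Amount – 1250 HUVEC cells seeded per well · Medium – EBM plus 2% FBS · Dosing – dose series 0.039 to 20 µM, DMSO 0.2% · Times – 72 h exposure, 37 °C · Detection – ATP luminescence · Read-out basis – % viability and fitted EC50 · Format – collagen-coated plates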

Row | SMILES | EC50
1 | Cc1cc(/C=N/n2cnnc2)c(C)n1-c1ccccc1 | 19.8 µM
2 | O=C(Nc1ccc(Cl)cc1)N1CCCN(Cc2ccc(F)cc2)C1 | 12.6 µM
3 | COc1ccc(CNC(=O)C(C#N)c2nc3ccccc3nc2N2CCN(C)CC2)cc1 (stereo not drawn) | 6.92 µM
4 | Nc1c(C(=O)NCc2ccccc2)nnn1Cc1cccc(Cl)c1 | 13.9 µM
5 | COc1ccc(Cl)c(N2CCN(CCCNC(=O)Nc3ccc(C)cc3)CC2)c1 | 12.3 µM
6 | COC(=O)C1=C(O)/C(=C\c2ccc(CNC(=O)C(=O)Nc3ccc(C)cc3)o2)N=C1C | 19.4 µM
7 | CC(C)C1Cc2c(sc3[nH]c(=S)n(Cc4ccccc4)c(=O)c23)CO1 (stereo not drawn) | 3.05 µM
8 | CC1=CC(C)(C)N2C(=O)C3(C(C#N)=C(N)Oc4cc(O)ccc43)c3c(C)c(C)cc1c32 (stereo not drawn) | 6.14 µM
9 | O=C(Nc1nccs1)c1c(O)c2cccc3c2n(c1=O)CCC3 | 20.4 µM
10 | CCOC(=O)N1CCN(c2ncnc3c2oc2nc(C(C)C)c4c(c23)CCC4)CC1 | 19.4 µM
11 | CC1(C)Nc2ccc(O)cc2-c2c1ssc2=S | 4.58 µM
12 | CN1CCN(Cc2cc(COCc3ccccc3)c3cccnc3c2O)CC1 | 6.08 µM
13 | CC1=C(SCCC#N)S/C(=C2\SC(C)=C(SCCC#N)S2)S1 | 9.1 µM
14 | CCC(=O)OCCNc1cc(Sc2nc3ccccc3s2)c2nonc2c1[N+](=O)[O-] | 14.5 µM
15 | Nc1c(S(=O)(=O)c2ccccc2)c2nc3ccccc3nc2n1/N=C/c1cccc(O)c1 | 6.06 µM
16 | COc1cc(NC(=O)Nc2cccc(Cl)c2)c(OC)cc1NC(=O)CN1CCCCC1 | 5.49 µM
17 | O=C(Nc1nnc(-c2ccc3c(c2)CCCC3)o1)c1ccc(Cl)cc1Cl | 2.25 µM
18 | O=C(Nc1ccc2nn(-c3ccccc3)nc2c1)c1ccc2c(c1)OCO2 | 20.8 µM
19 | CC1(C)Cc2c(C#N)c(N3CCN(C(=O)c4ccco4)CC3)nc(Cc3ccccc3)c2CO1 | 7.74 µM
20 | Cc1occc1-c1nnc(SCC(=O)NCc2cccs2)n1-c1ccc(F)cc1 | 15.2 µM
21 | Nc1c(C(=O)C2CC2)sc2nc(-c3cccs3)cc(C(F)(F)F)c12 | 8.07 µM
22 | CCc1ccc2c(c1)/C(=C/C(=O)c1cccs1)C(=O)N2 | 7 µM

Row | SMILES | EC50
23 | Cc1cc(C)c2oc(-c3ccc(Cl)c(NC(=O)c4ccc(C#N)cc4F)c3)nc2c1 | 10.9 µM
24 | CCOC(=O)c1cnc(-n2nc(C)cc2C)nc1NCCc1ccccc1 | 12.7 µM
25 | O=C(Nc1ccc(N2CCOCC2)cc1)Nc1ccc2nc(-c3ccco3)c(-c3ccco3)nc2c1 | 7.18 µM
26 | COc1cc2nc(NCCCN3CCN(C)CC3)n3nc(-c4ccccc4)nc3c2cc1OC | 10.5 µM
27 | Cc1ccc(C2Oc3ccccc3C3=C2C(c2cccs2)n2ncnc2N3)cc1 (stereo not drawn) | 13.4 µM
28 | Cc1cc(C)n(-c2nc(SCC(=O)N3CCCC3)c3c4c(sc3n2)CCCC4)n1 | 19.4 µM
29 | COC(=O)C1=C(O)/C(=C\c2ccc(CNC(=O)C(=O)Nc3ccc(C)c(C)c3)o2)N=C1C | 13.3 µM
30 | COc1ccc(-c2cc(C(=O)Nc3cc(C)n(Cc4ccc(Cl)cc4)n3)no2)cc1OC | 9.64 µM
31 | CCCc1ccc(Oc2c(-c3ccc(O)c(C)c3O)n[nH]c2C)cc1 | 9.55 µM
32 | CCn1c(=N)n(CC(=O)C23CC4CC(CC(C4)C2)C3)c2ccccc21 | 8.77 µM
33 | CC(=O)Nc1ccc(S(=O)(=O)NC2=C(N3CCN(c4ccc(F)cc4)CC3)C(=O)c3ccccc3C2=O)cc1 | 2.38 µM
34 | COc1ccc(NC(=O)c2oc3ccccc3c2NC(=O)COc2ccccc2OC)c(OC)c1 | 2.8 µM
35 | O=C1C2=C(NC(=S)NC2c2ccc(Cl)cc2)NC(c2ccc(Cl)cc2)N1c1ccc(Cl)cc1 (stereo not drawn) | 5.96 µM
36 | CCc1ccc(NC(=O)CCc2nc3cccnc3n2Cc2ccc(OC)cc2)cc1 | 13.3 µM
37 | COc1cc(N=c2ssnc2Cl)cc(OC)c1OC | 13.4 µM
38 | O=C(Nc1cccc(-c2nnc(-c3ccccc3)o2)c1)c1ccc(Br)o1 | 9.92 µM
39 | CC(=O)Nc1ccc(S(=O)(=O)N2CCN(c3nc(NC4CCCC4)c4ccccc4n3)CC2)cc1 | 4.96 µM
40 | CCOC(=O)c1cccc2c1-c1ccccc1/C2=N/O | 1.31 µM
41 | CC(C)Cn1c(N)c(C(=O)NCc2cccs2)c2nc3ccccc3nc21 | 10.5 µM
42 | CCc1cc(-c2[nH]ncc2-c2ccc3c(c2)OCO3)c(O)cc1O | 7.97 µM
43 | Cc1ccsc1/C=C/C1=Cc2c(sc(NC(=O)CSc3n[nH]c(N)n3)c2C#N)C(C)(C)C1 | 17.7 µM
44 | COc1ccc(-c2nnc(Nc3nc4c(OC)cccc4s3)o2)cc1 | 4.41 µM

Row | SMILES | EC50
45 | COc1cc(/C=C/c2ccc3cccc(OC)c3n2)c(OC(C)=O)c([N+](=O)[O-])c1 | 6.27 µM
46 | Cc1ccc(S(=O)(=O)c2c(C)nn(C(C)(C)C)c2OC(=O)c2ccco2)cc1 | 12.1 µM
47 | CN1CCN(c2nc3ccccc3nc2C(C#N)C(=O)OC2CCCCC2)CC1 (stereo not drawn) | 3.87 µM
48 | COCCCn1[nH]c2c3c(ccc2c1=O)C(=O)c1ccccc1C3=O | 4.66 µM
49 | N=c1c2c(ncn1CCN1CCOCC1)Oc1ccc3ccccc3c1C2c1ccccc1 (stereo not drawn) | 11.9 µM
50 | CC(C)c1ccc(C2C3CSCC=C3C(C#N)=C(N)C2(C#N)C#N)cc1 (stereo not drawn) | 4.86 µM
51 | Cc1cc2c(N=O)c(NO)ccc2[nH]1 | 5.96 µM
52 | Cc1cccc(Nc2nc(NCc3ccco3)nc(N3CCOCC3)n2)c1 | 2.15 µM
53 | COC(=O)CCS(=O)(=O)c1nc(-c2ccccc2)cc(C(F)(F)F)n1 | 9.83 µM
54 | CN1CCN(S(=O)(=O)c2ccc(NC(=O)Nc3cccc(Cl)c3)cc2)CC1 | 6.85 µM
55 | CCc1ccc(-c2nc(CN3CCC(C(=O)NCc4ccc(F)cc4)CC3)c(C)o2)cc1 | 5.89 µM
56 | O=c1[nH]c(=O)n(Cc2ccccc2)c2nc(-c3ccco3)cc(C(F)(F)F)c12 | 17 µM
57 | COc1cccc2sc(Nc3nnc(-c4ccc(F)cc4)o3)nc12 | 0.963 µM
58 | Cc1cc(/C=C2\C(=N)N3C(SCc4ccccc4)=NSC3=NC2=O)c(C)n1Cc1ccccc1 | 5.4 µM
59 | COC(=O)COc1ccc(S(=O)(=O)NCCC2=CCCCC2)cc1 | 10.4 µM
60 | Cc1ccc(C(=O)Nc2ncc(Cc3ccccc3)s2)o1 | 0.711 µM
61 | CCCn1c(Nc2nc3ccccc3n2C)nc2ccccc21 | 3.01 µM
62 | Oc1ccccc1/C=N/Nc1nccnc1Cl | 6.28 µM
63 | CC(=O)n1cc(-c2ccncc2)c2ccccc21 | > 10 µM (inactive)
64 | Cc1ccc(N=Nc2c(C)[nH][nH]c2=O)c(C)c1 | 7.59 µM
65 | COc1ccc2cc3cc(C(=O)Nc4ccc5c(c4)OCO5)oc3nc2c1 | 4.64 µM
66 | COc1cc(OC)cc(C(=O)Nc2ccc(-c3nc4ccccc4o3)cc2)c1 | 6.75 µM

Row | SMILES | EC50
67 | CC1CCN(S(=O)(=O)c2ccc(NC(=O)Cn3nnc(-c4ccccc4F)n3)cc2)CC1 | 6.62 µM
68 | COC(=O)c1c(C)n(-c2ccc(C)cc2)c2ccc(O)cc12 | 18.6 µM
69 | O=c1[nH]c(Nc2nc3ccccc3o2)nc2c1CCCC2 | 17.3 µM
70 | CCCc1cc(C(=O)Cc2ccc(F)cc2)c(O)cc1O | 10 µM
71 | CCOC(=O)c1sc2nc(C(C)C)c3c(c2c1N)CC(C)(C)OC3 | 20.8 µM
72 | COc1ccc(C(=O)C(CN2CCOCC2)c2ccccc2)cc1F (stereo not drawn) | 7.19 µM
73 | OC(COc1ccc(Cl)c2ccccc12)CN1CCN(c2ccccn2)CC1 (stereo not drawn) | 12.3 µM
74 | Cc1cccc(C)c1OCC(=O)N=Nc1c(O)[nH]c2ccc(Br)cc12 | 7.15 µM
75 | CCCSc1nc2c(cnn2-c2ccc(C)cc2)c(=O)[nH]1 | 5.19 µM
76 | Cc1nc2c(-c3ccccc3)c(C)[nH]n2c(=O)c1Cl | 10.5 µM
77 | Cc1cc(S(=O)(=O)N2CCN(Cc3ccc4c(c3)OCO4)CC2)cc(C)c1N1CCCC1=O | 18.3 µM
78 | O=C1c2[nH]nc(-c3ccccc3O)c2C(c2cccc(Cl)c2)N1Cc1ccco1 (stereo not drawn) | 11 µM
79 | CC1=NOC(=O)/C1=C/c1ccc(-c2ccc(Cl)cc2)o1 | 4.06 µM
80 | Cc1nc2sccn2c(=O)c1CCN1CCC(=C(c2ccc(F)cc2)c2ccc(F)cc2)CC1 | 8.98 µM
81 | CC1=C(C(=O)OCc2ccc3c(c2)OCO3)C(c2ccccc2)NC(=O)N1 (stereo not drawn) | 14.1 µM
82 | C=CCc1ccc(OCC(O)CN2CCC(Cc3ccccc3)CC2)c(OC)c1 (stereo not drawn) | 9.81 µM
83 | O=C(CC1CCCCC1)c1c(O)c2ccccc2oc1=O | 4.66 µM
84 | O=C(Nc1ccc(Cl)c(Cl)c1)C1=Cc2ccccc2OC1 | 7.93 µM
85 | CC1CC(C)CN(S(=O)(=O)c2ccc(C(=O)Nc3nnc(-c4cccs4)o3)cc2)C1 (stereo not drawn) | 3.04 µM
86 | CCOC(=O)C1=C(N)n2c(s/c(=C/c3ccco3)c2=O)=C(C(=O)OC)C1c1ccco1 (stereo not drawn) | 5.98 µM
87 | COc1ccc(S(=O)(=O)Nc2ccc(O)c3ccccc23)cc1 | 2.45 µM
88 | COC(=O)C1=C(C)N=c2s/c(=C3\C(=O)Nc4ccccc43)c(=O)n2C1c1ccccc1 (stereo not drawn) | 6.31 µM

Row | SMILES | EC50
89 | CCOC(=O)c1c(N)sc2c(OC)c(Br)ccc12 | 16.8 µM
90 | Cn1c(CNc2cccc(Cl)c2)nnc1SCC(=O)OC1CCCCC1 | 11.1 µM
91 | CCCOC(=O)c1ccc(Oc2c(-c3ccc(OC)cc3O)n[nH]c2C)cc1 | 9.48 µM
92 | CCc1[nH]nc2c1C(c1ccc(Br)s1)C(C#N)=C(N)O2 (stereo not drawn) | 14 µM
93 | C=CCOC(=O)C1=C(C)NC(SCC(=O)Nc2ccc(C)c(Cl)c2)=C(C#N)C1c1ccco1 (stereo not drawn) | 20.1 µM
94 | O=C(c1ccc(F)cc1)C(CN1CCOCC1)c1ccccc1 (stereo not drawn) | 5.11 µM
95 | O=C(Nc1ccc2nn(-c3ccccc3)nc2c1)c1ccc2c(c1)OCCO2 | 20 µM
96 | Cc1nn(-c2ccc(Cl)cc2)c2sc(C(=O)N3CCN(c4ccccn4)CC3)cc12 | 19 µM
97 | CCc1ccc(-c2nc(CN3CCC(C(=O)N4CCN(c5ccccc5)CC4)CC3)c(C)o2)cc1 | 4.09 µM
98 | N#Cc1c(NCCN)nc(NCc2ccccc2)c2c1CCN(Cc1ccccc1)C2 | 13.3 µM
99 | COc1ccc(Nc2nc(N3CCCC3)nc3ccccc23)c(OC)c1 | 12.5 µM
100 | CCOc1ccc(-c2n[nH]c(C)c2Oc2ccc(OC)cc2)c(O)c1 | 12.4 µM
101 | FC(F)C(F)(F)C(F)(F)C(F)(F)c1cc(-c2ccccc2)n[nH]1 | 8.28 µM
102 | Cc1ccccc1N1C(=O)CC(Sc2nnc(-c3ccccc3)o2)C1=O (stereo not drawn) | 15.2 µM
103 | Cc1ccc(/C=C/C(=O)c2ccccc2)cc1 | 17.1 µM
104 | CCOC(=O)c1sc(NC(=O)CSc2nnnn2-c2ccc(C)c(C)c2)nc1C | 6.65 µM
105 | Cc1ccc(C(C)C)c(OCC(=O)Nc2ccc3c(c2)nc(CN2CCCC2)n3C)c1 | 14.6 µM
106 | COc1ccc(O)c(-c2cc(-c3cccc(Br)c3)n[nH]2)c1 | 10.8 µM
107 | CC(=O)SC(C[N+](=O)[O-])c1cn(C(C)=O)c2ccccc12 (stereo not drawn) | 6.72 µM
108 | CC1=CC(C)(C)Nc2ccc(OC(=O)c3cccnc3)cc21 | 12.3 µM
